In brackets after ≈: the same amount, converted by molar mass. Activity calls are given as the source filed them. The calls are words filed in the database; no cut-off is given here.
Columns and labels:
Staphylococcus aureus [1] = assay: Inhibition of cell wall synthesis in rifamycin-resistant Staphylococcus aureus CB370 harboring rpoB H481Y mutant gene assessed as decrease in [2,3-3H]D-alanine incorporation at 0.5 ug/ml; format: functional, organism-based
How it was run: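 Time-course radiolabel incorporation in S. aureus cultures with test agent. Precursors: [methyl-3H]thymidine (DNA), [5,6-3H]uridine (RNA), L-[3,4,5-3H]leucine (protein), [2,3-3H]D-alanine (cell wall). At each time point, incorporation with agent is expressed relative to the DMSO-treated control culture as percent incorporation. Time-zero incorporation is set to 100%.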

Staphylococcus aureus [2] = assay: Antimicrobial activity against Staphylococcus aureus CB1884 harboring rpoB R484H mutant gene, L520 deficient gyrA gene, gyrA S84L mutant gene, R236 duplicated par C gene and parCH103Y mutant gene by broth microdilution; format: functional
How it was run: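 CLSI broth microdilution MIC in MHII broth with 0.002% (vol/vol) polysorbate 80. Isolates came from daily stepwise broth passage at sub-MIC drug (MHII without polysorbate 80, 10^6 CFU/ml inoculum, 20–24 h shaking at 37°C), were purified drug-free, and were sequenced at target loci.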

Staphylococcus aureus [3] = assay: Antimicrobial activity against Staphylococcus aureus CB1884 by agar dilution method; format: functional
How it was run: (§1)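 CLSI agar dilution MIC on MHII base medium against stepwise-passage isolates; passage was in MHII broth without polysorbate 80, daily at 37°C.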

Staphylococcus aureus [4] = assay: Antimicrobial activity against Staphylococcus aureus CB811 harboring quinolone-resistant gyrA S84L mutant gene by broth microdilution method; format: functional
How it was run: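 CLSI broth microdilution MIC in cation-adjusted Mueller-Hinton (MHII) broth supplemented with 0.002% (vol/vol) polysorbate 80, included to limit compound loss to plastic surfaces.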

Staphylococcus aureus [5] = assay: Antimicrobial activity against Staphylococcus aureus CB1947 harboring rpoB H481Y, gyrA S84L, E697 deficient gyrA, parC G167V mutant genes selected after CBR-2092 exposure for 20 days by agar dilution method; conditions: CB1947, 480 h
Staphylococcus aureus [6] = assay: Antimicrobial activity against wild-type Staphylococcus aureus CB190 by agar dilution method; format: functional
How it was run: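 CLSI agar dilution MIC with cation-adjusted Mueller-Hinton (MHII) agar as the base medium.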

Staphylococcus aureus [7] = assay: Antimicrobial activity against Staphylococcus aureus CB1883 harboring rpoB R484H mutant gene, L520 deficient gyrA gene, gyrA S84L mutant gene and R236 duplicated par C gene by agar dilution method; format: functional; how it was run: as §1
Staphylococcus aureus [8] = assay: Antimicrobial activity against Staphylococcus aureus CB1418 harboring rpoB H481Y and gyrA D705N mutant genes selected after 0.1 ug/ml drug exposure by broth microdilution method
Staphylococcus aureus [9] = assay: Inhibition of protein synthesis in Staphylococcus aureus CB190 assessed as decrease in L-[3,4,5-3H]leucine incorporation at 0.5 ug/ml; format: functional, organism-based

Question: How did the Activity (Staphylococcus aureus [1]) turn out when `CO[C@H]1/C=C/O[C@@]2(C)Oc3c(C)c(O)c4c(O)c(c(/C=N/N5CCC(N(C)C6([C@@H]7CCN(c8c(F)cn9c(=O)c(C(=O)O)cc(C%10CC%10)c9c8C)C7)CC6)CC5)c(O)c4c3C2=O)NC(=O)/C(C)=C\C=C\[C@H](C)[C@H](O)[C@@H](C)[C@@H](O)[C@@H](C)[C@H](OC(C)=O)[C@@H]1C` was run?
Answer: Active

Question: What about the MIC (Staphylococcus aureus [2]) of the same compound?
Answer: 64 µg/mL (≈ 53.1 µM)

Question: What about the MIC (Staphylococcus aureus [3]) of the same compound?
Answer: 4 µg/mL (≈ 3.32 µM)

Question: What about the MIC (Staphylococcus aureus [4]) of the same compound?
Answer: 0.015 µg/mL (≈ 0.0124 µM)

Question: And the MIC (Staphylococcus aureus [5])?
Answer: 1 µg/mL (≈ 0.83 µM)

Question: What about the MIC (Staphylococcus aureus [6]) of the same compound?
Answer: 8 ng/mL (≈ 0.00664 µM)

Question: What about the MIC (Staphylococcus aureus [7]) of the same compound?
Answer: 1 µg/mL (≈ 0.83 µM)

Question: What about the MIC (Staphylococcus aureus [8]) of the same compound?
Answer: 0.5 µg/mL (≈ 0.415 µM)

Question: What about the Activity (Staphylococcus aureus [9]) of the same compound?
Answer: Active

Source: ChEMBL document CHEMBL1275434, “In vitro evaluation of CBR-2092, a novel rifamycin-quinolone hybrid antibiotic: studies of the mode of action in Staphylococcus aureus” (Antimicrob Agents Chemother, 2008)
